These results are taken from ChEMBL document CHEMBL3627660, “Tetrafluorophenoxymethyl ketone cruzain inhibitors with improved pharmacokinetic properties as therapeutic leads for Chagas' disease” (Bioorg Med Chem Lett, 2015).

By IC50 is commonly meant the concentration at which inhibition is half-maximal. As usually defined, the Papp is a coefficient for how fast a substance crosses the barrier. The half-life is how long it takes for the measured level to halve. Lower therefore signals fast loss. What is called clearance is the rate of elimination divided by the concentration. What is called Cmax is the highest concentration seen after dosing. As a reminder, the AUC is the area under the concentration-time curve, a measure of exposure. A higher AUC goes with more exposure.

The target of one data set is Cruzipain (Trypanosoma cruzi, UniProt P25779). Briefly: Inhibition of Trypanosoma cruzi recombinant cruzain using Z-FR-AMC as substrate after 5 mins by fluorescence assay.
A further data set has as its system Trypanosoma cruzi. Briefly: Antitrypanosomal activity against Trypanosoma cruzi infected in C2C12 cells after 72 hrs by DAPI staining. The following applies: C2C12, 72 h. The class given is functional, organism-based.
The subject of a further data set is MDCK. The data set can be described thus: Apparent permeability from apical to basolateral side in MDCK cells assessed as per 10^-6 cells. The class given is ADME, cell-based, Canis lupus familiaris. The conditions noted are these: dog.
Another data set concerns the target Cytochrome P450 3A4 (Homo sapiens, UniProt P08684). Briefly: Inhibition of CYP3A4 (unknown origin). Format: ADME.
Data set [1] is described as follows: Volume of distribution at steady state in mouse at 10 mg/kg, iv. Format: ADME, organism-based. The conditions noted are these: in vivo, read-out: Vdss. Put shortly:
(§1)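 Mouse PK study with two dosing arms: 40 mg/kg orally and 10 mg/kg intravenously. The parameters derived were AUC, T1/2, CL, Vss and F%.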

Data set [2] is described as follows: Half life in mouse at 10 mg/kg, iv. The class given is ADME, organism-based. The conditions noted are these: in vivo. An outline of the steps:
as §1

Data set [3] is described as follows: Clearance in mouse at 10 mg/kg, iv. The class given is ADME, organism-based. The following applies: in vivo. An outline of the steps: as §1
Another data set has as its system Mus musculus. The data set can be described thus: Oral bioavailability in mouse at 40 mg/kg. The class given is ADME, organism-based. The conditions noted are these: in vivo. An outline of the steps:
as §1

The nature of data set [4]: Cmax in mouse at 40 mg/kg, po. The arrangement: dose 40 mg/kg, route oral. The conditions noted are these: in vivo. The class given is ADME, organism-based. Put shortly:
(§2)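 In vivo mouse pharmacokinetic study with two arms, intravenous at 10 mg/kg and oral at 40 mg/kg. Exposure parameters derived were AUC, T1/2, CL, Vss and oral bioavailability (F%).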

Data set [5] in a line: AUC in mouse at 10 mg/kg, iv. The class given is ADME, organism-based. The conditions noted are these: in vivo.
A short description of data set [6]: AUC in mouse at 40 mg/kg, po. The conditions noted are these: in vivo. Format: ADME, organism-based.
Data set [7] is described as follows: Half life in mouse at 40 mg/kg, po. The conditions noted are these: in vivo. Format: ADME, organism-based. An outline of the steps:
as §1

Data set [8] in a line: Half life in mice after oral dosing. The conditions noted are these: in vivo.
Data set [9] is described as follows: Cmax in mouse at 10 mg/kg, iv. The following applies: in vivo. The class given is ADME, organism-based. Set-up: dose 10 mg/kg, route intravenous. Put shortly:
as §2

Chain of Cruzipain (P25779 whole entry): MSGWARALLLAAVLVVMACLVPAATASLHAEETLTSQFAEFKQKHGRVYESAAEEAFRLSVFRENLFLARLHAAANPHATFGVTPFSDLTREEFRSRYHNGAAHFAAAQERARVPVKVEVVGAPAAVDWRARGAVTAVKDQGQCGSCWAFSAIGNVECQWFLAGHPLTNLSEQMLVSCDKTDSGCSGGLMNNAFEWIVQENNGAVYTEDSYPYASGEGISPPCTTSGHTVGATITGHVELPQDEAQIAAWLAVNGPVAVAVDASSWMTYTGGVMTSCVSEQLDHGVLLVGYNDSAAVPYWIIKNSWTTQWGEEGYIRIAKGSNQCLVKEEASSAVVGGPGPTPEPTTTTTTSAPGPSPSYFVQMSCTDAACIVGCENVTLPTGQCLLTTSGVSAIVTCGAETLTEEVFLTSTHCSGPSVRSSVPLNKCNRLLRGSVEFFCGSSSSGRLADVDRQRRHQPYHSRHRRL
Chain of Cytochrome P450 3A4 (P08684 whole entry): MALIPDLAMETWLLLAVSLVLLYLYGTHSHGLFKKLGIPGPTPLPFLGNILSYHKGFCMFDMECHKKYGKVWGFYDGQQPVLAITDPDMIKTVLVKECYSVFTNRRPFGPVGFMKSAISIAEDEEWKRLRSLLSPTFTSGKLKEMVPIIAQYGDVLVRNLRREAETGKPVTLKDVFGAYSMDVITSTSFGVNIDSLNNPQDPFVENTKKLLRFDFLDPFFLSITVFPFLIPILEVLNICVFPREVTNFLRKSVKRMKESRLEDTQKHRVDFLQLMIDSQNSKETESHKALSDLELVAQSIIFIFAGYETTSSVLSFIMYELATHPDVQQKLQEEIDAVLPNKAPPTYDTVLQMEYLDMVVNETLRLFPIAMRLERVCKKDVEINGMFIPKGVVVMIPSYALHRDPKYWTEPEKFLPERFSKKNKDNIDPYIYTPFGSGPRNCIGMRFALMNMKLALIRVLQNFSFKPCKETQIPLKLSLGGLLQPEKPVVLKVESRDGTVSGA

Consider `C[C@@](NCc1ccc2occc2c1)(c1cn(C(CCS(C)(=O)=O)C(=O)COc2c(F)c(F)cc(F)c2F)nn1)C1CCCC1` (some centres undefined), for which the IC50 at Cruzipain worked out at 790 nM; in the data set with Trypanosoma cruzi, 5 nM.

In the case of `CCCCC(C(=O)COc1c(F)c(F)cc(F)c1F)n1cc([C@@](C)(NC(=O)c2ccc3ncccc3c2)C(C)C)nn1` (some centres undefined), the values for the IC50 at Cruzipain and in the data set on Trypanosoma cruzi were 1350 nM and 700 nM, respectively.

As to `CC(C)[C@](C)(NCc1ccc2ncccc2c1)c1cn(C(CCS(C)(=O)=O)C(=O)COc2c(F)c(F)cc(F)c2F)nn1` (some centres undefined), the Papp in the data set on MDCK turned out to be 3.49 ×10⁻⁶ cm/s. The values for the IC50 against Cytochrome P450 3A4, on Cruzipain and in the data set on Trypanosoma cruzi were 1200 nM, 560 nM and 380 nM, respectively.

On to `COCCC(C(=O)COc1c(F)c(F)cc(F)c1F)n1cc([C@@](C)(NCc2ccc3ncccc3c2)C(C)C)nn1` (some centres undefined), for which the figures for the half-inhibitory concentration (IC50) on Cruzipain and in the data set on Trypanosoma cruzi were 340 nM and 2 nM, respectively.

Take `CCCCC(C(=O)COc1c(F)c(F)cc(F)c1F)n1cc([C@@](C)(NCc2ccncc2)C(C)C)nn1` (some centres undefined): the figures for the IC50 on Cruzipain and in the data set with Trypanosoma cruzi were 1100 nM and 143 nM, respectively.

On to `CCCCC(C(=O)COc1c(F)c(F)cc(F)c1F)n1cc([C@@](C)(NC(=O)c2ccncc2)C(C)C)nn1` (some centres undefined), for which the IC50 on Cruzipain came to 23000 nM; in the data set on Trypanosoma cruzi, 1600 nM.

Take `CCCCC(C(=O)COc1c(F)c(F)cc(F)c1F)n1cc([C@@](C)(NCc2ccc3ncsc3c2)C(C)C)nn1` (some centres undefined): the Papp in the data set on MDCK was 2.26 ×10⁻⁶ cm/s. In data set [1], the Vd came to 6.5 L/kg. For the same compound, the half-life in data set [2] is 5.67 h; in data set [7], 3.41 h. In data set [3], the clearance came out at 16.6 mL/min/kg. In the data set with Mus musculus, this compound yielded an F of 19.1%. The compound further displayed a Cmax in [4] of 1230 ng/mL. The AUC in data set [5] was 9610 ng·h/mL; in [6] it was 6570 ng·h/mL. The figures for the IC50 against Cytochrome P450 3A4, at Cruzipain and in the data set with Trypanosoma cruzi were 300 nM, 37 nM and 2 nM, respectively.

For `CCCCC(C(=O)COc1c(F)c(F)cc(F)c1F)n1cc([C@@](C)(NC(=O)c2ccc3ncsc3c2)C(C)C)nn1` (some centres undefined), the IC50 at Cruzipain came out at 3590 nM; in the data set on Trypanosoma cruzi, 650 nM.

Consider `CC(C)[C@](C)(NCc1ccc2ncsc2c1)c1cn(C(CCS(C)(=O)=O)C(=O)COc2c(F)c(F)cc(F)c2F)nn1` (some centres undefined), for which the IC50 on Cruzipain is 125 nM; with Trypanosoma cruzi it was 12 nM.

Consider `COCCC(C(=O)COc1c(F)c(F)cc(F)c1F)n1cc([C@@](C)(NCc2ccc3ncsc3c2)C(C)C)nn1` (some centres undefined), for which the IC50 on Cruzipain was determined as 63 nM; with Trypanosoma cruzi, 44 nM.

For `CCCCC(C(=O)COc1c(F)c(F)cc(F)c1F)n1cc([C@@](C)(NCc2ccc3ncsc3c2)C2CCCC2)nn1` (some centres undefined), the figures for the IC50 on Cruzipain and in the data set with Trypanosoma cruzi were 5 nM and 3 nM, respectively.

As for `C[C@@](NCc1ccc2ncsc2c1)(c1cn(C(CCS(C)(=O)=O)C(=O)COc2c(F)c(F)cc(F)c2F)nn1)C1CCCC1` (some centres undefined), in the data set with MDCK, the Papp is 6.8 ×10⁻⁶ cm/s. Also, the 50% inhibitory concentration (IC50) is 200 nM on Cytochrome P450 3A4, 25 nM on Cruzipain and 10 nM in the data set on Trypanosoma cruzi.

In the case of `COCCC(C(=O)COc1c(F)c(F)cc(F)c1F)n1cc([C@@](C)(NCc2ccc3ncsc3c2)C2CCCC2)nn1` (some centres undefined), the IC50 on Cruzipain came to 124 nM; in the data set on Trypanosoma cruzi, 7 nM.

Consider `CC(C)[C@](C)(NCc1ccc2occc2c1)c1cn(C(CCS(C)(=O)=O)C(=O)COc2c(F)c(F)cc(F)c2F)nn1` (some centres undefined), for which the IC50 at Cruzipain turned out to be 880 nM; in the data set with Trypanosoma cruzi it was 3 nM.

For the compound `CCCCC(C(=O)COc1c(F)c(F)cc(F)c1F)n1cc([C@@](C)(NCc2ccn3nccc3n2)C(C)C)nn1` (some centres undefined), the Papp with MDCK is 15.1 ×10⁻⁶ cm/s. Also, the results for the IC50 at Cytochrome P450 3A4, on Cruzipain and in the data set with Trypanosoma cruzi were 314 nM, 75 nM and 8 nM, respectively.

In the case of `CCCCC(C(=O)COc1c(F)c(F)cc(F)c1F)n1cc([C@@](C)(NCc2ccn3nccc3n2)C2CCCC2)nn1` (some centres undefined), the Papp in the data set on MDCK worked out at 2.9 ×10⁻⁶ cm/s. In [1], the Vd came to 4.19 L/kg. The half-life is 3.04 h in [2] and 2.32 h in data set [7]. In data set [3], the clearance is 30.7 mL/min/kg. For the same compound, the F in the data set on Mus musculus is reported as 37%. Also, the AUC in data set [5] was 5370 ng·h/mL; in data set [6], 8110 ng·h/mL. For the same compound, the IC50 is 263 nM on Cytochrome P450 3A4 and 3 nM at Cruzipain.

On to `CC(C)[C@](C)(NCc1ccn2nccc2n1)c1cn(C(CCS(C)(=O)=O)C(=O)COc2c(F)c(F)cc(F)c2F)nn1` (some centres undefined), for which the IC50 at Cruzipain turned out to be 467 nM; in the data set on Trypanosoma cruzi, 2340 nM.

For the compound `COCCC(C(=O)COc1c(F)c(F)cc(F)c1F)n1cc([C@@](C)(NCc2ccn3nccc3n2)C2CCCC2)nn1` (some centres undefined), the IC50 is 2820 nM on Cruzipain and 20 nM in the data set with Trypanosoma cruzi.

As to `CCCCC(C(=O)COc1c(F)c(F)cc(F)c1F)n1cc([C@@](C)(NCc2ccc3ncccc3c2)C2CCCC2)nn1` (some centres undefined), in the data set on MDCK, the Papp is recorded as 0.48 ×10⁻⁶ cm/s. Moreover, the Vd in data set [1] is 5.4 L/kg. Moreover, the half-life is 4.2 h in [2] and 3 h in data set [7]. The clearance in [3] came out at 19 mL/min/kg. Besides, the F with Mus musculus is given as 23%. In addition, the AUC came to 8710 ng·h/mL in data set [5] and 8100 ng·h/mL in data set [6]. Also, the IC50 worked out at 260 nM against Cytochrome P450 3A4, 27 nM on Cruzipain and 15 nM with Trypanosoma cruzi.

For the compound `CCCCC(C(=O)COc1c(F)c(F)cc(F)c1F)n1cc([C@@](C)(NCc2ccc3ncccc3c2)C(C)C)nn1` (some centres undefined), the Papp in the data set on MDCK was 3.02 ×10⁻⁶ cm/s. In data set [1], the Vd is 4.2 L/kg. For the same compound, the figures for the half-life in data set [2], in data set [8] and in [7] were 2.95 h, 3.3 h and 3.34 h, respectively. Further, the clearance in data set [3] came out at 36.2 mL/min/kg. For the same compound, the F with Mus musculus came out at 21%. Moreover, the Cmax in [4] stood at 833 ng/mL; in data set [9], 4130 ng/mL. The AUC in data set [5] came out at 4670 ng·h/mL; in data set [6] it was 3860 ng·h/mL. Also, the values for the IC50 at Cytochrome P450 3A4 and with Trypanosoma cruzi were 3800 nM and 22 nM, respectively.
